Test results from PubChem BioAssay.
Calls of active or inactive are those of the source.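 The calls were made as follows, unless noted: active = inhibition at or above 50% at 10 µM; inactive = inhibition below 50%.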

Assays:
[1] = inhibitors of TNFa-induced NFkB p65 translocation, primary screen, imaging, HUVEC, MLSMR starter and 10KST1 sets (AID 438;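 active = inhibition above 20% together with a positive visual image hit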;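 also: compound added about 3h40 before a 20 min TNFalpha stimulation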;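 as to inhibition: signal is the nuclear over cytoplasmic p65 intensity ratio per well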); details: HUVEC TNFa-induced p65 nuclear translocation; cell count: measured here: nuclei count (cytotoxicity indicator), at 2.08 µM; inhibition: at 2 µM, stronger effect = higher value, 0% TNFa-plus-vehicle, 100% no-TNFa wells
[2] = reduction of polyQ htt aggregates in cells – imaging, exon1htt(103Q)mCFP cells, high-content imaging, primary screen (AID 483;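 active = visual image review flags a hit and inhibition of aggregation exceeds 20%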;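 also: compound exposure lasted 3 days before fixation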;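 as to nuclei count: percent of the per-plate median nuclei count of sample wells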); details: exon1htt(103Q)mCFP cell line, aggregate imaging, at 2 µM; inhibition of aggregation: stronger effect = higher value; nuclei count: measured here: cell count, toxicity
[3] = endothelial E-selectin expression blockers – imaging, HUVEC, immunofluorescence, MLSMR starter and 10KST1 sets, primary screen (AID 487;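 active = visually confirmed hit in the image check and inhibition above 20%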;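 as to inhibition: signal is fraction of cell area covered by stained E-selectin grains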;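 as to nuclei count: 100% = median nuclei count of all wells on the same plate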); details: HUVEC TNFalpha-induced E-selectin immunofluorescence imaging, at 2 µM; inhibition: stronger effect = higher value; nuclei count: measured here: cell number, toxicity
[4] = target: Voltage-gated potassium channel subunit beta-2 (Rattus norvegicus) (UniProt P62483); assay: inhibitors of rat Kvbeta2 reductase activity – biochemical, NADPH fluorescence, primary screen (AID 622;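 active = fluorescence slope higher than the sample average by over 3 SD, cut at about -0.22 in these data, passing the limit was not always enough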;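 also: slope of raw intensity against log time taken from 70 to 1610 s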); details: recombinant KvBeta, 4-cyanobenzaldehyde reduction, at 10 µM, stronger effect = higher value
[5] = target: Voltage-gated potassium channel subunit beta-2 (Rattus norvegicus) (UniProt P62483); assay: enhancers of rat Kvbeta2 NADPH turnover – biochemical, NADPH fluorescence, primary screen (AID 623;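 active = NADPH fluorescence slope more negative than the mean of all samples by about 3 SD, 99.7% confidence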;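 also: fluorescence intensity change per second fitted from 20 to 320 s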); details: Recombinant KvBeta, NADPH fluorescence decrease slope, 10 min; at 10 µM; stronger effect = lower value
[6] = target: Muscarinic acetylcholine receptor M4 (Homo sapiens) (UniProt P08173); assay: M4-linked GIRK flux change, two-sided – cell-based, HEK293 M4/GIRK, thallium flux, BTC-AM, M4 allosteric agonist project, primary screen (AID 625;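 active = fluorescence slope after compound addition differing from the mean of all tested samples at 99.7% confidence, mostly higher but some lower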;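 also: thallium influx through GIRK channels coupled to M4 in HEK293 cells with BTC-AM dye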); details: at 10 µM, actives lie on both sides
In short: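 assay system = HEK293 cells with M4 receptor and GIRK channels | medium = pH 7.3 thallium assay buffer | doses = 10 µM final, single point | timing = cells overnight at 37 °C, BTC-AM loading 1 h, reads 2 min total | signal = BTC-AM fluorescence, 1 Hz kinetic reads | read-out = post-addition slope, 15–24 s, of baseline-normalized fluorescence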

[7] = blockers of RIG-like receptor reporter activation – cell-based, Sendai virus stimulus, luciferase, 10K MLSCN set, TLR/RLR signaling modifier project, primary screen (AID 602276); details: HEK293 RL24 IRF3 luciferase reporter, at 10 µM, stronger effect = higher value;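 also: firefly luciferase from ISG56 promoter only with Renilla not read in this screen; 0% = Sendai virus plus DMSO and 100% = medium plus DMSO without virus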
[8] = TLR3 IRF3 reporter activation blockers – cell-based, poly I:C stimulus, luciferase, 10K MLSCN set, primary screen (AID 602277;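 active = inhibition of the reporter signal at or above 50%; inactive = inhibition below 50%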); details: HEK293-TLR3 RL24 IRF3 luciferase reporter, at 10 µM, stronger effect = higher value

Chain of Voltage-gated potassium channel subunit beta-2 (Rattus norvegicus) (P62483 whole entry, looked up): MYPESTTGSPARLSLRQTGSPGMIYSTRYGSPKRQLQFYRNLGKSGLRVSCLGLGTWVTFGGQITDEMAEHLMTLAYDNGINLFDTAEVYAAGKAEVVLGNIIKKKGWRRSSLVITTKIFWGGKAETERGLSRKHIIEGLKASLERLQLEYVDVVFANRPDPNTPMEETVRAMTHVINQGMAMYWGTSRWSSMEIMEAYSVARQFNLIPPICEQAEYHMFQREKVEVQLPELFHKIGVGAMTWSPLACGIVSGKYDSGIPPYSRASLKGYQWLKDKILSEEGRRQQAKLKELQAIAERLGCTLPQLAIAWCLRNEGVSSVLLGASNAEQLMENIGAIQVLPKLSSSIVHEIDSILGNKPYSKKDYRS
Chain of Muscarinic acetylcholine receptor M4 (Homo sapiens) (P08173 whole entry, looked up): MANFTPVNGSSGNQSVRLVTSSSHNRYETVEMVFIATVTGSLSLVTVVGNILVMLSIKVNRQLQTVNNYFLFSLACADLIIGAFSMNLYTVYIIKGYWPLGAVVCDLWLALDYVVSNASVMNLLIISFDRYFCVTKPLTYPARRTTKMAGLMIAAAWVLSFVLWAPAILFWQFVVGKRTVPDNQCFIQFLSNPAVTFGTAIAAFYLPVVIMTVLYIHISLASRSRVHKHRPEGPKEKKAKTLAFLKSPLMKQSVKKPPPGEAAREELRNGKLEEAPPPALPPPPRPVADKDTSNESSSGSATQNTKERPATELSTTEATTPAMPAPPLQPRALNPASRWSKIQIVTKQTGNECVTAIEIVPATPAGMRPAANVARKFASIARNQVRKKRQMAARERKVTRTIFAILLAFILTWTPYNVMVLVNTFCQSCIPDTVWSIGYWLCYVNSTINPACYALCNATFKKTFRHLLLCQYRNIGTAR

| Structure (SMILES) | cell count [1] | inhibition [1] | inhibition of aggregation [2] | nuclei count [2] [%] | inhibition [3] | nuclei count [3] [%] | fluorescence slope [4] | NADPH fluorescence slope [5] | fluorescence slope [6] | inhibition [7] | inhibition [8] |
| --- | --- | --- | --- | --- | --- | --- | --- | --- | --- | --- | --- |
| CCn1c(SCC(=O)c2ccc3c(c2)OCCO3)nnc1-c1ccco1 | 571 | -38.8% (inactive) | -1% (inactive) | 115 | -52.3% (inactive) | 117 | -0.514 (inactive) | -2.2e-05 (inactive) | 0.00561 (inactive) | 11.1% (inactive) | 0.911% (inactive) |
| Cc1ccc(OCC(=O)N2CCN(C(=O)CCC3CCCC3)CC2)cc1 | 319 | 0.5% (inactive) | -30.7% (inactive) | 84.9 | -1.5% (inactive) | 108 | -0.242 (inactive) | -1.9e-05 (inactive) | 0.00663 (inactive) | 12% (inactive) | 11.5% (inactive) |
| CCNc1nc(OC)nc(Oc2ccc(=O)n(-c3ccccc3)n2)n1 | 769 | 6.8% (inactive) | 8.6% (inactive) | 106 | -86.7% (inactive) | 124 | -0.261 (inactive) | -3e-05 (inactive) | 0.00602 (inactive) | 16.1% (inactive) | 22% (inactive) |
| CCOC(=O)N1CCN(C(=O)Nc2ccc(Cl)cc2)CC1 | 356 | -3.2% (inactive) | 10.6% (inactive) | 99.4 | 21.3% (inactive) | 103 | -0.462 (inactive) | -4.1e-05 (inactive) | 0.00495 (inactive) | 10.8% (inactive) | 3.42% (inactive) |
| CCN1C(=O)OC2(CCCCC2)C1(C)O (stereo not drawn) | 429 | 0% (inactive) | -3.6% (inactive) | 114 | 9.3% (inactive) | 106 | -0.566 (inactive) | 2.7e-05 (inactive) | 0.00575 (inactive) | 4.15% (inactive) | 8.64% (inactive) |
| CCOC(=O)Nc1sc(=S)n(C)c1C | 719 | -12.5% (inactive) | -2.4% (inactive) | 95.3 | 15.9% (inactive) | 95.4 | -0.545 (inactive) | 2.1e-05 (inactive) | 0.00684 (inactive) | 12.9% (inactive) | 28.8% (inactive) |
| CCCN1C2=C(C(=O)CCC2)C(c2ccc(O)c(Br)c2)C2=C1CCCC2=O | 736 | -30.6% (inactive) | 2% (inactive) | 97.2 | -7.3% (inactive) | 107 | -0.531 (inactive) | -5.9e-05 (inactive) | 0.00464 (inactive) | 9.76% (inactive) | 17.2% (inactive) |
| Cn1c2ccccc2c2c(C(=O)NCCCN3CCCC3=O)cn(C3CCCCC3)c(=O)c21 | 592 | -17.5% (inactive) | -29.3% (inactive) | 112 | 20.1% (inactive) | 110 | -0.428 (inactive) | 3.4e-05 (inactive) | 0.00608 (inactive) | 9.9% (inactive) | 15.9% (inactive) |
| Clc1ccc(SCCn2ccnc2)cc1 | 481 | 10.1% (inactive) | -7.9% (inactive) | 104 | -245% (inactive) | 137 | -0.325 (inactive) | -2.6e-05 (inactive) | 0.00636 (inactive) | 2.29% (inactive) | 5.02% (inactive) |
| CC(C)(C)NC(=O)Cn1nnc(-c2cccs2)n1 | 238 | 6.4% (inactive) | 23.3% (inactive) | 99 | -3.4% (inactive) | 85.2 | -0.508 (inactive) | -1.3e-05 (inactive) | 0.00413 (inactive) | 1.59% (inactive) | -13% (inactive) |
| CCc1nnc(NC(=O)c2cccc(C(=O)Nc3nnc(CC)s3)n2)s1 | 700 | -23.3% (inactive) | 13.6% (inactive) | 120 | -18.7% (inactive) | 107 | -0.398 (inactive) | -3.4e-05 (inactive) | 0.00556 (inactive) | -5.37% (inactive) | -13.7% (inactive) |
| COc1ccc(CCNS(=O)(=O)c2ccc(C(=O)NCc3ccco3)cc2)cc1OC | 355 | -13.1% (inactive) | 7.4% (inactive) | 94.7 | -35.9% (inactive) | 66.4 | -0.579 (inactive) | 2.6e-05 (inactive) | 0.00625 (inactive) | -8.15% (inactive) | -15.3% (inactive) |
| Cc1nc2ccccn2c1/C(O)=C1\C(=O)C(=O)N(CCN2CCOCC2)C1c1cccs1 (stereo not drawn) | 318 | 0.2% (inactive) | 0.3% (inactive) | 99.6 | -41.3% (inactive) | 116 | -0.301 (inactive) | -1.7e-05 (inactive) | 0.00659 (inactive) | -0.701% (inactive) | 7.4% (inactive) |
| COc1ccccc1-n1c(C)nnc1SCC(N)=O | 382 | 6.2% (inactive) | 7.3% (inactive) | 100 | -49.7% (inactive) | 103 | -0.521 (inactive) | -1.4e-05 (inactive) | 0.00439 (inactive) | 17.4% (inactive) | 22.3% (inactive) |
| COc1ccc(CCNC(=O)C2CCN(Cc3nc(-c4cccc(Cl)c4)oc3C)CC2)cc1OC | 400 | 6% (inactive) | 17.8% (inactive) | 94.3 | -12.2% (inactive) | 86.6 | -0.584 (inactive) | -1.7e-05 (inactive) | 0.00471 (inactive) | 6.77% (inactive) | -17.9% (inactive) |
| CCc1cc(-c2[nH]ncc2-c2ccc3c(c2)OCO3)c(O)cc1O | 511 | 0.5% (inactive) | 26% (inactive) | 97.8 | -11.5% (inactive) | 111 | -0.572 (inactive) | 3.5e-05 (inactive) | 0.00533 (inactive) | 14% (inactive) | -66.6% (inactive) |
| COc1ccccc1NS(=O)(=O)c1ccc(NC(=O)c2nc3ncccn3n2)cc1 | 266 | 8.8% (inactive) | 8.5% (inactive) | 86.7 | -14% (inactive) | 93 | -0.571 (inactive) | -7.6e-05 (inactive) | 0.0057 (inactive) | 17.6% (inactive) | 13.9% (inactive) |
| O=C(Nc1ccc(Cl)cc1C(=O)Nc1ccncc1)c1ccco1 | 393 | 2.1% (inactive) | -7.4% (inactive) | 81.3 | -148% (inactive) | 101 | -0.316 (inactive) | -1.2e-05 (inactive) | 0.00491 (inactive) | 18.3% (inactive) | 28.5% (inactive) |
| CCOC(=O)N1CCC(NC(=O)C2CCCN2C(=O)OCc2ccccc2)CC1 (stereo not drawn) | 861 | -0.5% (inactive) | -11.6% (inactive) | 120 | -19.6% (inactive) | 110 | -0.561 (inactive) | -1.3e-05 (inactive) | 0.00566 (inactive) | -11.6% (inactive) | -1.88% (inactive) |
| CCc1c(C)nc(N2CCN(Cc3ccccc3)CC2)[nH]c1=O | 623 | -17.8% (inactive) | 17.3% (inactive) | 120 | -51.5% (inactive) | 106 | -0.507 (inactive) | 2.9e-05 (inactive) | 0.00476 (inactive) | 17.7% (inactive) | 10.6% (inactive) |
| CC(=O)NCC(=O)OC(C)C(=O)Nc1ccc(C(C)=O)cc1 (stereo not drawn) | 413 | -12.7% (inactive) | 6.4% (inactive) | 116 | -12.6% (inactive) | 115 | -0.591 (inactive) | -4.9e-05 (inactive) | 0.0073 (inactive) | -0.376% (inactive) | 0.897% (inactive) |
| CCOC(=O)CCCn1nc(C)n2c(cc3sccc32)c1=O | 563 | -3.2% (inactive) | -1.6% (inactive) | 119 | -28.3% (inactive) | 119 | -0.406 (inactive) | 8.7e-05 (inactive) | 0.00716 (inactive) | -11.6% (inactive) | -28.8% (inactive) |
| CCC(C)NC(=O)C1(C)CCC(=O)N1Cc1ccccc1OC (stereo not drawn) | 406 | -14.1% (inactive) | -3.9% (inactive) | 105 | -15.7% (inactive) | 93.9 | -0.512 (inactive) | 0.000141 (inactive) | 0.00751 (inactive) | 12.9% (inactive) | 22.5% (inactive) |
| CCCCC(CC)C(=O)Nc1ccccc1C#N (stereo not drawn) | 452 | 6% (inactive) | -12.4% (inactive) | 106 | -63.4% (inactive) | 118 | -0.419 (inactive) | -2e-05 (inactive) | 0.00611 (inactive) | 14.8% (inactive) | 22.1% (inactive) |
| O=C(Nc1nncs1)c1ccccc1NS(=O)(=O)c1cccs1 | 326 | 21.9% (inactive) | 5.1% (inactive) | 111 | -44.6% (inactive) | 108 | -0.0751 (inactive) | -1.1e-05 (inactive) | 0.00575 (inactive) | -6.81% (inactive) | -4.84% (inactive) |
| C=CCN1C(=O)/C(=C2/Sc3ccccc3N2C)SC1=Nc1c(C)n[nH]c1C | 401 | -0.2% (inactive) | -18.2% (inactive) | 103 | -70.1% (inactive) | 106 | -0.519 (inactive) | -2.3e-05 (inactive) | 0.00378 (inactive) | 12.6% (inactive) | 10.1% (inactive) |
| CCN(CC)c1ccc(NC(=O)c2[nH]c(C)c(C(C)=O)c2C)c(C)c1 | 911 | 7.1% (inactive) | 8.4% (inactive) | 109 | -105% (inactive) | 136 | -0.555 (inactive) | -3.3e-05 (inactive) | 0.00732 (inactive) | 2.56% (inactive) | -8.53% (inactive) |
| CC(Oc1ccc(Cl)cc1Cl)c1nc(-c2ccc(NC(=O)c3cccnc3)cc2)no1 (stereo not drawn) | 413 | 6.5% (inactive) | -6.9% (inactive) | 89.5 | -60.6% (inactive) | 112 | -0.641 (inactive) | 4.9e-05 (inactive) | 0.00494 (inactive) | 1.84% (inactive) | -74.3% (inactive) |
